Test results as given in ChEMBL document CHEMBL5346913, “C-glycosides analogues of the okadaic acid central fragment exert neuroprotection via restoration of PP2A-phosphatase activity: A rational design of potential drugs for Alzheimer's disease targeting tauopathies” (Eur J Med Chem, 2023).
Activity calls are given as the source filed them. No cut-off for these calls is given here.

Key:
SH-SY5Y [1] = assay: Activation of PP2A in human SH-SY5Y cells assessed as restoration of okadaic acid-induced phosphatase activity inhibition at 1 uM preincubated with compound for 24 hrs followed by okadaic acid addition and measured after 18 hrs by pNPP method; type: cell-based; settings: time 42.0 hrs
Summary of the method: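 SH-SY5Y cells (MEM/F12, 10% FBS, 70000 cells/well) preincubated 24 h with compound, then exposed to OA 15 nM plus compound 1 μM for 18 h; phosphatase activity by pNPP method, normalized to untreated control; mean ± SEM, at least 4 independent experiments.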

SH-SY5Y [2] = assay: Neuroprotective activity against okadaic acid-induced cytotoxicity in human SH-SY5Y cells assessed as protection against cell death at 1 uM incubated for 24 hrs by MTT assay relative to control; type: functional
Summary of the method: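 SH-SY5Y cells were pre-incubated 24 h with compound at 1 μM, then co-incubated with okadaic acid 20 nM for 20 h. Viability was read by MTT reduction. Results are % protection relative to okadaic acid-treated cells without compound, as mean ± SEM of at least 4 independent experiments.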

SH-SY5Y [3] = assay: Neuroprotective activity against cytostatin-induced cytotoxicity in human SH-SY5Y cells assessed as protection against cell death at 1 uM […] by MTT assay relative to control; type: functional
Cortical neurone = assay: Neuroprotective activity against glutamate-induced excitotoxicity in rat cortical neurons assessed as protection against cell damage at 1 uM preincubated with compound for 24 hrs followed by glutamate addition and measured after 20 hrs by MTT assay relative to control; type: functional; settings: time 44 hrs
SH-SY5Y [4] = assay: Neuroprotective activity against rotenone/oligomycin-induced oxidative stress in human SH-SY5Y cells assessed as protection against cell death at 1 uM incubated for 20 to 24 hrs by MTT assay relative to control; settings: time 20-24 hrs
SH-SY5Y [5] = assay: Activation of PP2A in human SH-SY5Y cells assessed as restoration of cytostatin-induced phosphatase activity inhibition at 1 uM preincubated with compound for 24 hrs followed by okadaic acid addition and measured after 18 hrs by pNPP method; type: cell-based; settings: filed as activator, time 42.0 hrs, in the assay text read “followed by cytostatin addition” for “followed by okadaic acid addition”
Summary of the method: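 Cells were SH-SY5Y (70000/well), preincubated 24 h with compound, then given cytostatin 2 μM plus compound 1 μM for 18 h; pNPP-measured phosphatase activity normalized to untreated control; mean ± SEM, at least 3 independent experiments.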

[6] = target: Microtubule-associated protein tau (Homo sapiens) (UniProt P10636); assay: Inhibition of okadaic-acid induced tau hyperphosphorylation at Ser202/Thr205 residues in human SH-SY5Y cells at 0.1 uM preincubated with compound for 24 hrs followed by okadaic acid addition and measured after 20 hrs by Western blot analysis; type: cell-based; settings: time 44.0 hrs
Microtubule-associated protein tau (Homo sapiens), sequence (P10636 whole entry): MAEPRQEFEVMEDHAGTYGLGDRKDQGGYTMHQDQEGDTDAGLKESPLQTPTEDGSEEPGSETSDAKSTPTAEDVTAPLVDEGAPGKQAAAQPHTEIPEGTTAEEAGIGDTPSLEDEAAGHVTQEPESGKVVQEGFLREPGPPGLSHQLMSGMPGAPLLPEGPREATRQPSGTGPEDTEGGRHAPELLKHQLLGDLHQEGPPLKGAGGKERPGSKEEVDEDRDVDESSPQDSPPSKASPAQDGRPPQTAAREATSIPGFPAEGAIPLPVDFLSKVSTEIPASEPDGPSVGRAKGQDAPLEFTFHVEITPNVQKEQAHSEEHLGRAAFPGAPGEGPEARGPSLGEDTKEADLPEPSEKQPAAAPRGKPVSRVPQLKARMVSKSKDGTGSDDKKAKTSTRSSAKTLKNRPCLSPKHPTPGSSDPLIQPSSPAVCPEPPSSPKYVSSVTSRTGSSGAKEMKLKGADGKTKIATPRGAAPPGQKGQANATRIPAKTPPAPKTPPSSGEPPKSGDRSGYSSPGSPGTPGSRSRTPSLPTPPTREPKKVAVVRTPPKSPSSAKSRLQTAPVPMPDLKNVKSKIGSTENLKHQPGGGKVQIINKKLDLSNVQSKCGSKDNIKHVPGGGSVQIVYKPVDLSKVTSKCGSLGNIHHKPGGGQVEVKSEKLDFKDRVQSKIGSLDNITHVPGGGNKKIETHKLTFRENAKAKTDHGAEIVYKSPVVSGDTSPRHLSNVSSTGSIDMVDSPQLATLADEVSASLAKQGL
Summary of the method: (§1)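 After 24 h preincubation with compound 0.1 μM, SH-SY5Y cells incubated 20 h with OA 20 nM plus compound; western blot for pTau (Ser202/Thr205) and pGSK-3β (Ser9); mean ± SEM of at least 3 independent experiments.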

[7] = target: Glycogen synthase kinase-3 beta (Homo sapiens) (UniProt P49841); assay: Inhibition of okadaic-acid induced GSK-3beta hyperphosphorylation at Ser9 residue in human SH-SY5Y cells at 0.1 uM preincubated with compound for 24 hrs followed by okadaic acid addition and measured after 20 hrs by Western blot analysis; type: cell-based; settings: time 44.0 hrs; summary of the method: as §1
Glycogen synthase kinase-3 beta (Homo sapiens), sequence (P49841 whole entry, looked up): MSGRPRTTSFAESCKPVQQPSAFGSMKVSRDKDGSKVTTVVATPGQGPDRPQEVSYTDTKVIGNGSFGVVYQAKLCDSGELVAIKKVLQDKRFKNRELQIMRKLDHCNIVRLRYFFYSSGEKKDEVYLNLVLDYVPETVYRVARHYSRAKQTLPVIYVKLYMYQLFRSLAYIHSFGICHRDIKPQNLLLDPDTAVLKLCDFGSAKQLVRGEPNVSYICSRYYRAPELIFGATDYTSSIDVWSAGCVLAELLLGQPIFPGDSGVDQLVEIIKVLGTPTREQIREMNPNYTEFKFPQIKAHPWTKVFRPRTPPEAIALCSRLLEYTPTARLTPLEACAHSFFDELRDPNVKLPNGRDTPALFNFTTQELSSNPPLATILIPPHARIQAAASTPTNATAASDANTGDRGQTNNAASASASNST

[8] = Permeability of the compound in porcine brain by spectrophotometry based PAMPA-BBB assay; settings: pig
HEK293T [9] = assay: Activation of GFP-tagged PP2A-B55alpha (unknown origin) transfected in HEK293T cells using K-R-pT-I-R-R peptide as substrate assessed as recovery of OA-induced PP2A inhibition by measuring increase in substrate phospho hydrolysis at 1 uM measured at 15 to 30 mins by Malachite green method; type: cell-based; settings: Homo sapiens, filed as activator, time 15-30 min
HEK293T [10] = assay: Activation of GFP-tagged PP2A-B56alpha (unknown origin) transfected in HEK293T cells using K-R-pT-I-R-R peptide as substrate assessed as recovery of OA-induced PP2A inhibition by measuring increase in substrate phospho hydrolysis at 1 uM measured at 15 to 30 mins by Malachite green method; type: cell-based; settings: Homo sapiens, filed as activator, time 15-30 min
Mus musculus = assay: Cognitive enhancing effect in LPS-induced mouse model of cognitive impairment assessed as fold change in time exploring the new object at 10 mg/ml, ip by object recognition test; type: functional
Summary of the method: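 Mice injected i.p. with LPS 1 mg/mL and co-injected i.p. with compound 10 mg/mL; object recognition test: day 1 arena familiarization, day 2 two identical objects, day 3 one replaced by an object differing in shape and size; exploration recorded 10 min; new vs old object exploration time compared; mean ± SEM.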

Structure (SMILES) | Activity (SH-SY5Y [1]) | Activity (SH-SY5Y [2]) [%] | Activity (SH-SY5Y [3]) [%] | Activity (Cortical neurone) [%] | Activity (SH-SY5Y [4]) [%] | Activity (SH-SY5Y [1]; filed as activator) | Activity (SH-SY5Y [5]) | inhibition [6] | inhibition [7] | permeability [8] | Activity (HEK293T [9]) | Activity (HEK293T [10]) | fold change (FC) (Mus musculus)
CC1(C)OC[C@H]2O[C@H](CCCOC(=O)c3ccccc3)C=C[C@@H]2O1 | inactive | 69 | 37 | 17 | 15 | – | – | – | – | – | – | – | –
OC[C@H](O)C[C@@H]1C=C[C@@H]2OC(c3ccccc3)OC[C@H]2O1 (some centres not stated) | – | 40 | 21 | 29 | 10 | Active | Active | – | – | – | – | – | –
CC12CC3CC(C)(C1)CC(N)(C3)C2 [MEMANTINE] | – | 60 | 57 | 22 | – | – | – | – | – | – | – | – | –
OC[C@@H](O)C[C@@H]1C=C[C@@H]2OC(c3ccccc3)OC[C@H]2O1 (some centres not stated) | – | 73 | 54 | 13 | 27 | – | Active | – | – | – | – | – | –
O=C(OCCC[C@@H]1C=C[C@@H]2OC(c3ccccc3)OC[C@H]2O1)c1ccccc1 (some centres not stated) | inactive | 72 | 47 | 8 | 7 | – | – | – | – | – | – | – | –
O=C(OCCC[C@@H]1C=C[C@H](O)[C@@H](CO)O1)c1ccccc1 | inactive | 20 | 1 | 17 | 3 | – | – | – | – | – | – | – | –
CC1(C)OC[C@H]2O[C@H](CCCO)C=C[C@@H]2O1 | – | 81 | 45 | 6 | 5 | – | – | – | – | – | – | – | –
COc1ccc2[nH]cc(CCNC(C)=O)c2c1 [MELATONIN] | – | – | – | – | 28 | – | – | – | – | – | – | – | –
CC1(C)OC[C@H]2O[C@H](C[C@H](O)CO)C=C[C@@H]2O1 | – | 72 | 64 | 20 | 16 | Active | Active | Active | Active | Permeable | Active | Active | 2.4
CC1(C)OC[C@H]2O[C@H](C[C@@H](O)CO)C=C[C@@H]2O1 | – | 45 | 56 | 15 | 24 | – | Active | – | – | – | – | – | –
C=CC[C@@H]1C=C[C@@H]2OC(C)(C)OC[C@H]2O1 | – | 50 | 50 | 8 | 63 | – | – | – | – | – | – | – | –
C=CC[C@@H]1C=C[C@H](OC(C)=O)[C@@H](COC(C)=O)O1 | – | 84 | 47 | 19 | 23 | – | – | – | – | – | – | – | –
C=CC[C@@H]1C=C[C@@H]2OC(c3ccccc3)OC[C@H]2O1 (some centres not stated) | – | 80 | 49 | 15 | 26 | – | – | – | – | – | – | – | –
C=CC[C@@H]1C=C[C@H](O)[C@@H](CO)O1 | – | 72 | 45 | 15 | 30 | – | Active | – | – | – | – | – | –
OCCC[C@@H]1C=C[C@@H]2OC(c3ccccc3)OC[C@H]2O1 (some centres not stated) | – | 82 | 52 | 12 | 29 | – | – | – | – | – | – | – | –
